One series addresses D(2) dopamine receptor (Homo sapiens, UniProt P14416). Put plainly: Displacement of [3H]-raclopride from human D2L receptor expressed in HEK293 cell membranes after 1 hr by Microbeta scintillation counting method.
The target in series [1] is T1, 5-hydroxytryptamine receptor 1A (Homo sapiens, UniProt P08908).
T1 sequence (P08908 whole entry): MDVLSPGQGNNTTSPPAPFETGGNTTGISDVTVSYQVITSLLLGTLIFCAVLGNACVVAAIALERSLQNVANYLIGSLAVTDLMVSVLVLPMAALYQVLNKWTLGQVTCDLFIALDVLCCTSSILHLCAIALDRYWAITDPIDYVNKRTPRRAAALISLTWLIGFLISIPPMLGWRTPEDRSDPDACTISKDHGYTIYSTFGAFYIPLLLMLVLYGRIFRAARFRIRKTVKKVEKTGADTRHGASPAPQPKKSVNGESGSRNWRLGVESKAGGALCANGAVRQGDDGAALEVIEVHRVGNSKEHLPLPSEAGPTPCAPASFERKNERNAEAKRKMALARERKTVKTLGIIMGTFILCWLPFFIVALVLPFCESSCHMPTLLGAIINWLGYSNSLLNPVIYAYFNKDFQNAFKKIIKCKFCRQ
Put plainly: Displacement of [3H]-8-OH-DPAT from human 5HT1AR expressed in HEK293 cell membranes after 1 hr by Microbeta scintillation counting method.

Series [2] concerns the target 5-hydroxytryptamine receptor 7 (Homo sapiens, UniProt P34969). The experiment in a line: Displacement of [3H]-5-CT from human 5HT7BR expressed in HEK293 cell membranes after 1 hr by Microbeta scintillation counting method. (In general: Displacement assays read how much labelled ligand stays bound in the presence of the test substance.)
Series [3] has as its target T2, Adrenergic receptor alpha-1 (Rattus norvegicus, UniProt P15823+P23944+P43140).
T2 sequence (P15823 whole entry): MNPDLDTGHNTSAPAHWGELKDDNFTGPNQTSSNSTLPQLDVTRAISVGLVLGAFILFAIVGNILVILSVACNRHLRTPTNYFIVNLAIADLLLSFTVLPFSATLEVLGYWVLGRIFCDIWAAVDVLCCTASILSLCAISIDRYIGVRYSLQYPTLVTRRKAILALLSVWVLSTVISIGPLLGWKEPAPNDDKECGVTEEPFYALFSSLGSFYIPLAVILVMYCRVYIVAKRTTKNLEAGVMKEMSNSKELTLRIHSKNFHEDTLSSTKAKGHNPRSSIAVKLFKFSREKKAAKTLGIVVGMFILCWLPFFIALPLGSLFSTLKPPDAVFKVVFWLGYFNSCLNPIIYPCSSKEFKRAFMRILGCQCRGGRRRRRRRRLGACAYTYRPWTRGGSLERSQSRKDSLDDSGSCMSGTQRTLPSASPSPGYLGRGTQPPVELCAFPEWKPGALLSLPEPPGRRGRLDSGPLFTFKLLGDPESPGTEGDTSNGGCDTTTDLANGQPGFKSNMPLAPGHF
T2 sequence (P23944 whole entry): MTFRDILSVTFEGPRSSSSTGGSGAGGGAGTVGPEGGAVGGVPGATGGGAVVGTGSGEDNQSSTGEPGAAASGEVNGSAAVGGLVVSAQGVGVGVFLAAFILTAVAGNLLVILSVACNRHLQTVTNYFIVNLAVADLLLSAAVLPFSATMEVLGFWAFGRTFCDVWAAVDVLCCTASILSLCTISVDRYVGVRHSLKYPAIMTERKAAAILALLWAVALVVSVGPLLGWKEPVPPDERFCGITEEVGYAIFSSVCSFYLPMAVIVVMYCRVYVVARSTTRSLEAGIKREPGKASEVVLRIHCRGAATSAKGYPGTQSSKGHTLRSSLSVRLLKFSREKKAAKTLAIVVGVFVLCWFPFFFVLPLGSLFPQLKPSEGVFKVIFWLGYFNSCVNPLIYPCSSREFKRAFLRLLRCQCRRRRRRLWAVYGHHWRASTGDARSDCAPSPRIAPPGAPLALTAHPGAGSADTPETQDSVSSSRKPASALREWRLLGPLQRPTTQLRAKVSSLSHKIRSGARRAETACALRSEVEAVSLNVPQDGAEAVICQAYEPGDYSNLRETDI
T2 sequence (P43140 whole entry): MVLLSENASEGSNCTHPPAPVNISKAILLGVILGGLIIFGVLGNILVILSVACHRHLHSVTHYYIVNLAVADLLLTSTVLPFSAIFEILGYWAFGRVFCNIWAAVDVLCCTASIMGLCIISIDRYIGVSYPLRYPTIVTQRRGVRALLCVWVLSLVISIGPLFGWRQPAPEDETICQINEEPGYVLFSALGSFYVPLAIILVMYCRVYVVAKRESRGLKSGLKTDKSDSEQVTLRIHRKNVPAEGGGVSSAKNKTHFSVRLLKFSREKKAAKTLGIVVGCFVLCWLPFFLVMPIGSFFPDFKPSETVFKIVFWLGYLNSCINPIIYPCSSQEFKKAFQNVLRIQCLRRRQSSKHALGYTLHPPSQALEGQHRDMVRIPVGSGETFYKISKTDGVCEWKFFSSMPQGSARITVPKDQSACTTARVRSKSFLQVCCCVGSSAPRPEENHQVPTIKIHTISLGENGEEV
The experiment in a line: Displacement of [3H]-prazosin from alpha1-adrenergic receptor in rat brain cortex after 30 mins by Microbeta scintillation counting method.

Series [4] addresses T3, Adrenergic receptor alpha-2 (Rattus norvegicus, UniProt P22086+P19328+P22909).
T3 sequence (P22086 whole entry): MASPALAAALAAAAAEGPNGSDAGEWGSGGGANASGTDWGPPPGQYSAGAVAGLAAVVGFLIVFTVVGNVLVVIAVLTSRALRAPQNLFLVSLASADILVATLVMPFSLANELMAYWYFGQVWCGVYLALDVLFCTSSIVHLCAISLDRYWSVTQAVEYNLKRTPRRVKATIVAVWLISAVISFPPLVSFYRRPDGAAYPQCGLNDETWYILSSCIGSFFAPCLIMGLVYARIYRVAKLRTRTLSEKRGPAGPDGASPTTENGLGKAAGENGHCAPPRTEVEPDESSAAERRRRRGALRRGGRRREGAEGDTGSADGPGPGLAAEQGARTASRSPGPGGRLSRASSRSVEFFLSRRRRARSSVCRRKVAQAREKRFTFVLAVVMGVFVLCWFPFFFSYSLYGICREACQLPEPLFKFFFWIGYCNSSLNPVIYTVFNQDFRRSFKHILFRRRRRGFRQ
T3 sequence (P19328 whole entry): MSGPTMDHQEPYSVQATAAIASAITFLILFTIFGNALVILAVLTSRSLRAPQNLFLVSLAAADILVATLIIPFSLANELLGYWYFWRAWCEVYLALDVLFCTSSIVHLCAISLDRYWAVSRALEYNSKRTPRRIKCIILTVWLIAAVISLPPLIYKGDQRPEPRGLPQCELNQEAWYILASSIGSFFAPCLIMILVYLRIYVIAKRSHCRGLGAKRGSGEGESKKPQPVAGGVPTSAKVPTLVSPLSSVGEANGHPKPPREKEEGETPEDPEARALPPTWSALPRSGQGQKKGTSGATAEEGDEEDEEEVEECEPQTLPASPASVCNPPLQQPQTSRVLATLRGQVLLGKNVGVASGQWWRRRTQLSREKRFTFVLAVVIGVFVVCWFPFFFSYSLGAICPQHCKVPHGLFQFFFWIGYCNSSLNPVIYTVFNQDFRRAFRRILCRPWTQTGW
T3 sequence (P22909 whole entry): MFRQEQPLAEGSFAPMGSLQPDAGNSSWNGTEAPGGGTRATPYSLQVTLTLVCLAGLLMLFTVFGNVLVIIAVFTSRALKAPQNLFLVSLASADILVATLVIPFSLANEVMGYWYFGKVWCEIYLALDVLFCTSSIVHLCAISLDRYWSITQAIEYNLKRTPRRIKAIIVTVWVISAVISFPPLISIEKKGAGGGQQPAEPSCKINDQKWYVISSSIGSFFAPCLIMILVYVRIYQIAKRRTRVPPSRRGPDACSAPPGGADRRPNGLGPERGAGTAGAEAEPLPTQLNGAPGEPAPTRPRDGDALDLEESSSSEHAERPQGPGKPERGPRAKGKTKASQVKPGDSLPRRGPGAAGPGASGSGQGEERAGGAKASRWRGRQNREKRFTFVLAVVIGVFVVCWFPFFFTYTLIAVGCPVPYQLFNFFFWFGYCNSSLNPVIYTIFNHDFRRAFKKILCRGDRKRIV
The experiment in a line: Displacement of [3H]-clonidine from alpha2-adrenergic receptor in rat brain cortex after 30 mins by Microbeta scintillation counting method.

Series [5] has as its target Beta-1 adrenergic receptor (Rattus norvegicus, UniProt P18090). The experiment in a line: Displacement of [3H]-CGP-12177 from beta1-adrenergic receptor in rat brain cortex after 1 hr by Microbeta scintillation counting method.
Series [6] concerns Mus musculus. Put plainly: Antidepressant like activity in Swiss albino mouse assessed as immobility time at 5 mg/kg, ip administered 60 mins prior to test and measured last 4 mins of 6 mins test by forced swimming test (reference value: 159.78 to 183.56 secs). The series is classed as functional.
The subject of series [7] is Mus musculus. The experiment in a line: Antidepressant like activity in Swiss albino mouse assessed as immobility time at 10 mg/kg, ip administered 60 mins prior to test and measured last 4 mins of 6 mins test by forced swimming test (reference value: 159.78 to 183.56 secs). Type of series: functional.
The test system of series [8] is Mus musculus. Put plainly: Antidepressant like activity in Swiss albino mouse assessed as immobility time at 20 mg/kg, ip administered 60 mins prior to test and measured last 4 mins of 6 mins test by forced swimming test (reference value: 159.78 to 183.56 secs). Type of series: functional.
The subject of series [9] is Mus musculus. The experiment in a line: Anxiolytic-like activity in Swiss albino mouse assessed as number of punished crossings at 5 mg/kg, ip administered 60 mins prior to test and measured post 3 secs of electric shock by four-plate test (reference value: 3.8 to 4 /min). The series is classed as functional.
In series [10] the test system is Mus musculus. The experiment in a line: Anxiolytic-like activity in Swiss albino mouse assessed as number of punished crossings at 10 mg/kg, ip administered 60 mins prior to test and measured post 3 secs of electric shock by four-plate test (reference value: 3.8 to 4 /min). The series is classed as functional.
Series [11] relates to Mus musculus. Put plainly: Anxiolytic-like activity in Swiss albino mouse assessed as number of punished crossings at 20 mg/kg, ip administered 60 mins prior to test and measured post 3 secs of electric shock by four-plate test (reference value: 3.8 to 4 /min). Type of series: functional.
Series [12] relates to Mus musculus. Put plainly: Effect on spontaneous locomotor activity in Swiss albino mouse at 10 mg/kg, ip administered 60 mins prior to test and measured for 3 to 6 mins. The series is classed as ADME, organism-based. Conditions: in vivo. The essentials:
(§1)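 Male Swiss Albino mice given compound or vehicle (1% Tween 80, 10 ml/kg) i.p. 60 min before test. Each mouse placed alone in a cage for 30 min habituation. Ambulation (photobeam channel crossings) then recorded over a 3–6 min session. Means ± SEM.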

For series [13], the system named is Mus musculus. Put plainly: Effect on spontaneous locomotor activity in Swiss albino mouse at 20 mg/kg, ip administered 60 mins prior to test and measured for 3 to 6 mins. Type of series: ADME, organism-based. Conditions: in vivo. The essentials: as §1

Bounds are passed on as bounds.

Sequence of 5-hydroxytryptamine receptor 7 (P34969 whole entry): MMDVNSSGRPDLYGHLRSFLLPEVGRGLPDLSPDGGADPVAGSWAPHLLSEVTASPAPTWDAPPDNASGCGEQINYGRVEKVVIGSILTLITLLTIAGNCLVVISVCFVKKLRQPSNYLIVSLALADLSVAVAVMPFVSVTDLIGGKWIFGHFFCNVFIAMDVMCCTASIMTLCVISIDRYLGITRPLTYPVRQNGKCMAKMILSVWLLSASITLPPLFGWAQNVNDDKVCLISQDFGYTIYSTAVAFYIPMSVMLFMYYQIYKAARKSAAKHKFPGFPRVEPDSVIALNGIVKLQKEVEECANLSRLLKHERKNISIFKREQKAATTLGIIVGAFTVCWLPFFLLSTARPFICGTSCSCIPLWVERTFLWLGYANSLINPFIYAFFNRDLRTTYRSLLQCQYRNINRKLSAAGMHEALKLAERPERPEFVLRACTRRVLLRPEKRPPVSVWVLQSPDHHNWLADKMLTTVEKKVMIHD
Sequence of D(2) dopamine receptor (P14416 whole entry): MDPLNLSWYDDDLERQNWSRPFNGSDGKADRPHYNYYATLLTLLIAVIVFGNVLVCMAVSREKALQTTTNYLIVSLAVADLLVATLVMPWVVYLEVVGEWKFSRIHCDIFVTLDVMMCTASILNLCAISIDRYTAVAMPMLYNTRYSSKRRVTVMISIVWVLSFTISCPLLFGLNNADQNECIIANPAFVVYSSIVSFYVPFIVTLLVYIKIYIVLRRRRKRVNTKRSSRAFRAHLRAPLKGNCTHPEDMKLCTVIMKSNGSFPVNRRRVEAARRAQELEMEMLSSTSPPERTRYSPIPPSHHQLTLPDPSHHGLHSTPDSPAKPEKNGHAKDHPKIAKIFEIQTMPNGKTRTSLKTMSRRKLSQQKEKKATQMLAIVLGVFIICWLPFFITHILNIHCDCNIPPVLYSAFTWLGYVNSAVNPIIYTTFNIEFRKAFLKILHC
Sequence of Beta-1 adrenergic receptor (P18090 whole entry): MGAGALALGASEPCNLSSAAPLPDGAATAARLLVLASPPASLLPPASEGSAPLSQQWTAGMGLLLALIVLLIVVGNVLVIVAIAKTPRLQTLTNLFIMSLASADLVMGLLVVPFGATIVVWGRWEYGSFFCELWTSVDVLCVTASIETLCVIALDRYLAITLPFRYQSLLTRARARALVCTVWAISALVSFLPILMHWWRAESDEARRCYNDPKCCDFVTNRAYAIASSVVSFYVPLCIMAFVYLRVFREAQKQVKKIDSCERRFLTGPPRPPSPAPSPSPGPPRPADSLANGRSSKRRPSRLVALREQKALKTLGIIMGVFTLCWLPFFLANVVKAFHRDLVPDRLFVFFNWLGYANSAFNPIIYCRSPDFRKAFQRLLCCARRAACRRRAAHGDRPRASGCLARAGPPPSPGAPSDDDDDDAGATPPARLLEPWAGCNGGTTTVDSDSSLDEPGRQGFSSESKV

Consider `COc1ccccc1N1CCN(CC(O)CN2C(=O)NC(C)(c3ccc(C)cc3)C2=O)CC1` (racemic), for which the Ki turned out to be 876 nM at D(2) dopamine receptor, 184 nM in [1] and 50 nM in series [2].

For the molecule `CCOc1ccccc1N1CCN(CC(O)CN2C(=O)NC(C)(c3ccccc3)C2=O)CC1.Cl` (racemic), the Ki at D(2) dopamine receptor is 303 nM; in series [1], 190 nM; in [2], 6 nM; in series [3], 500 nM; in series [4], greater than 5000 nM; in [5], greater than 10000 nM.

On to `CC1(c2ccc(Cl)cc2)NC(=O)N(CC(O)CN2CCN(C(c3ccccc3)c3ccccc3)CC2)C1=O.Cl` (racemic), for which the Ki at D(2) dopamine receptor is 601 nM; in [1], 99 nM; in [2] it was 8 nM; in series [3], 530 nM; in series [4], greater than 10000 nM.

In [1], `COc1ccc(C2(C)NC(=O)N(CC(O)CN3CCN(c4ccccc4C#N)CC3)C2=O)cc1` (racemic) showed a Ki of 219 nM.

Take `N#Cc1ccccc1N1CCN(CC(O)CN2C(=O)NC(c3ccccc3)(c3ccccc3)C2=O)CC1` (racemic): the figures for the Ki (at D(2) dopamine receptor; in [1]; in series [2]) were 534 nM, 341 nM and 1200 nM, respectively.

Regarding `COc1ccccc1N1CCN(CC(O)CN2C(=O)NC(C)(c3ccccc3)C2=O)CC1.Cl` (racemic), the inhibition constant (Ki) is 1030 nM at D(2) dopamine receptor; 421 nM in series [1]; 10 nM in [2]; 308 nM in series [3]; greater than 10000 nM in series [5]. Further, the Time in the series on Mus musculus [6] stood at 182.89 s; with Mus musculus [7], 121.38 s; in the series on Mus musculus [8] it was 66.11 s. In addition, the Activity with Mus musculus [9] was 3 min⁻¹; in the series on Mus musculus [10], 4.7 min⁻¹; in the series with Mus musculus [11], 4.3 min⁻¹; in the series on Mus musculus [12] it was “Non-Toxic”; in the series with Mus musculus [13], “Non-Toxic”.

As to `COc1ccccc1N1CCN(CC(O)CN2C(=O)NC(C)(c3ccc(Cl)cc3)C2=O)CC1.Cl` (racemic), the Ki is 366 nM at D(2) dopamine receptor; 109 nM in [1]; 20 nM in [2]; 268 nM in series [3]; greater than 10000 nM in [4].

Take `COc1ccccc1N1CCN(CC(O)CN2C(=O)NC(c3ccccc3)(c3ccccc3)C2=O)CC1` (racemic): the figures for the Ki (at D(2) dopamine receptor; in [1]; in series [2]) were 497 nM, 197 nM and 566 nM, respectively.

A word on the Ki: it is a measure of affinity in units of concentration, obtained from inhibition or displacement.

For the origin of these results see ChEMBL document CHEMBL4145534, “Computer-aided insights into receptor-ligand interaction for novel 5-arylhydantoin derivatives as serotonin 5-HT7 receptor agents with antidepressant activity” (Eur J Med Chem, 2018).
